High-throughput results as filed in PubChem.
MEKK3 PB1 HTS = modulators (inhibitors or enhancers) of MEK5 binding to human MEKK3 PB1 domain; Q99759; bead-based flow cytometry, Alexa488-MEK5 binding to MEKK3; actives lie on both sides; 0 = blocked by unlabeled MEK5, 100 = vehicle; binding response (% of control), % at 10 µM; hit rate 1.4% among 290,000;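 active means binding response more than 3 SD above or below the average of its plate-row segment, actives on both sides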;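 further: Alexa488 bead fluorescence after subtracting the streptavidin-only scavenger bead signal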
Target sequence (Q99759 whole entry, looked up, the tested form may be a part): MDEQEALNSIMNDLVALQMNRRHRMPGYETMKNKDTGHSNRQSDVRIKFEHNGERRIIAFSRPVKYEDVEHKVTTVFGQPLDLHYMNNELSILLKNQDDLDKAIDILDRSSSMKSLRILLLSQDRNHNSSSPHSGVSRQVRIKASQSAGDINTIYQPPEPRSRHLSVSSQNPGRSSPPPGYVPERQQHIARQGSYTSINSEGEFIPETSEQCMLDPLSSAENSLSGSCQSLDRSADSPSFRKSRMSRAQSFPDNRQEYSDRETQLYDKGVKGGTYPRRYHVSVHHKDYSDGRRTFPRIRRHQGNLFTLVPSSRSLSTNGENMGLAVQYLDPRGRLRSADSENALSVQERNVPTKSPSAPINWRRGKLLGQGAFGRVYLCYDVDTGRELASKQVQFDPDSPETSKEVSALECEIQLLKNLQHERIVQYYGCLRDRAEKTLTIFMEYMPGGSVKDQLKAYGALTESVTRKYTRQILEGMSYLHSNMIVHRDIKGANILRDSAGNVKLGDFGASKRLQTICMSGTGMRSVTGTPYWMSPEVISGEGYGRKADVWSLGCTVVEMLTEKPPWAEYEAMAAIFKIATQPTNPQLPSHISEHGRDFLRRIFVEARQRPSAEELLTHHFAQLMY
MEKK2mut PB1 HTS = signal of MEK5 binding to mutant human MEKK2 PB1 domain; bead flow cytometry, Alexa488-MEK5 binding to MEKK2 mutant; percent response, % at 10 µM; hit rate 0.35% among 290,000; in the data active means percent response above about 24%, passing the limit was not always enough
VIM-2 inhibitor = inhibitors of Pseudomonas aeruginosa VIM-2 metallo-beta-lactamase. purified VIM-2, nitrocefin hydrolysis, epi-absorbance fluorescence. hit rate 0.89% among 290,000. inhibition, % at 5.6 µM;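 active means inhibition above the mean of all tested compounds plus 3 SD, cutoff set per screening run, cut at about 7.5% in these data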;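 further: red hydrolysis product quenches plate fluorescence so inhibitors raise well fluorescence; 0% = enzyme with DMSO and 100% = DMSO without enzyme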
IMP-1 inhibitor = inhibitors of Pseudomonas aeruginosa IMP-1 metallo-beta-lactamase; inhibition, % at 5.6 µM; hit rate 0.45% among 290,000; purified IMP-1, nitrocefin hydrolysis, epi-absorbance fluorescence; AID 1556;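 active means inhibition above the mean plus 3 SD of all compounds in the same screening run, cut at about 4.5% in these data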;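 further: 0% = IMP-1 with DMSO and 100% = DMSO wells lacking enzyme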
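System: Purified recombinant IMP-1 metallo-beta-lactamase enzyme | Measured by: Fluorescence quenching readout, ex 480/em 530 nm | Replication: Singlicate | Incubation: 15 min preincubation plus 25 min reaction at 25 °C | Evaluation: Percent inhibition from optical density relative to buffer-blank wells | Benchmarks: DMSO with and without IMP-1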
MEKK2wt PB1 HTS = raises or lowers MEK5 binding to wildtype human MEKK2 PB1 domain; hit rate 1.1% among 290,000; Q9Y2U5; bead flow cytometry, Alexa488-MEK5 binding to MEKK2 WT; actives lie on both sides; binding response (% of control), % at 10 µM; AID 1531; in the data active means binding response below about 67% or above about 130%
MEKK2wt confirm = raises or lowers MEK5 binding to wildtype human MEKK2, retest; hit rate 2.4% among 5,900; bead flow cytometry, Alexa488-MEK5 binding to MEKK2 WT; actives lie on both sides; shares compounds with MEKK3 PB1 HTS; binding response (% of control), % at 10 µM; AID 1892; in the data active means binding response below about 16% or above about 210%; inactive means in between
MEKK2mut-MEK5 = signal of MEK5 binding to mutant human MEKK2, retest. shares compounds with MEKK3 PB1 HTS. bead flow cytometry, Alexa488-MEK5 binding to MEKK2 mutant. percent response, % at 10 µM. hit rate 2% among 5,900; in the data active means percent response mostly above about 71%, no sharp cut-off; inactive means mostly below about 38%;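 further: higher means compound restores mutant binding toward wildtype level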
MEKK3 confirm = confirmation of inhibitors of MEK5 binding to human MEKK3 | AID 1894 | hit rate 1.8% among 5,900 | binding response (% of control), % at 10 µM | shares compounds with MEKK3 PB1 HTS | bead flow cytometry, Alexa488-MEK5 binding to MEKK3; hits give low values;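 active means binding response below 72% of control, or above a set upper limit, though filed actives all read lower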;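 further: 100% = DMSO only wells and 0% = binding blocked by excess unlabeled MEK5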
Numbers without * were called inactive; [ ] = dose if it differs, or a comment. Compounds with a hit are over-represented: about 3.4% of the library has one in this group of screens.

Cc1cc2oc(C(=O)NCc3ccc(S(N)(=O)=O)cc3)c(C)c2cc1C was read as MEKK3 PB1 HTS 107, MEKK2mut PB1 HTS -1, VIM-2 inhibitor -2, IMP-1 inhibitor -1 and MEKK2wt PB1 HTS 104.
For COc1ccc(C(=O)CCN2CCN(c3ccccc3OC)CC2)cc1 the results were MEKK3 PB1 HTS 97, MEKK2mut PB1 HTS -3, VIM-2 inhibitor -1, IMP-1 inhibitor -1 and MEKK2wt PB1 HTS 103.
Screening CCOC(=O)c1cnc2c(C(=O)OC)cccc2c1NCCN1CCOCC1 returned MEKK3 PB1 HTS 107, MEKK2mut PB1 HTS 4, VIM-2 inhibitor 0, IMP-1 inhibitor -3 and MEKK2wt PB1 HTS 110.
For COc1cccc(CC2(CO)CCN(S(=O)(=O)c3ccc(OC)cc3OC)CC2)c1 the results were MEKK3 PB1 HTS 99, MEKK2mut PB1 HTS 1, VIM-2 inhibitor -1, IMP-1 inhibitor 1 and MEKK2wt PB1 HTS 97.
CC(/C=C/c1ccccc1)=N/NC(=O)C(O)c1ccccc1 (configuration not stated) was read as MEKK3 PB1 HTS 156*, MEKK2mut PB1 HTS 1, VIM-2 inhibitor -4, IMP-1 inhibitor -4, MEKK2wt PB1 HTS 112, MEKK2wt confirm 101, MEKK2mut-MEK5 1 and MEKK3 confirm 101.
Screening CC1(C)CC[C@]2(C(=O)O)CC[C@]3(C)C(=CC[C@@H]4[C@@]5(C)CC[C@H](O)C(C)(C)[C@@H]5CC[C@]43C)[C@@H]2C1 returned MEKK3 PB1 HTS 125, MEKK2mut PB1 HTS 1, MEKK2wt PB1 HTS 150*, MEKK2wt confirm 101, MEKK2mut-MEK5 1 and MEKK3 confirm 101.
COc1ccc(C2=NOC(C)(c3nnc(-c4ccc(F)cc4)o3)C2)cc1 (configuration not stated) was read as MEKK3 PB1 HTS 81*[inhibitor], MEKK2mut PB1 HTS -2, MEKK2wt PB1 HTS 96, MEKK2wt confirm 97, MEKK2mut-MEK5 -10 and MEKK3 confirm 95.
`COc1ccc(-n2c(SCC(=O)Nc3cccc(C(=O)O)c3)nnc2-c2ccco2)cc1` gave MEKK3 PB1 HTS 101, MEKK2mut PB1 HTS 1, VIM-2 inhibitor -1, IMP-1 inhibitor -2 and MEKK2wt PB1 HTS 97.
Cc1ccccc1-c1nc(CN2CCC(C(=O)NCCCN3CC(C)CC(C)C3)CC2)c(C)o1 (configuration not stated) was read as MEKK3 PB1 HTS 107, MEKK2mut PB1 HTS 18, VIM-2 inhibitor 0, IMP-1 inhibitor -3, MEKK2wt PB1 HTS 142*, MEKK2wt confirm 127, MEKK2mut-MEK5 18 and MEKK3 confirm 102.
For O=C1NN=C(c2ccc(Cl)cc2)CC1c1cccc(Cl)c1 (configuration not stated) the results were MEKK3 PB1 HTS 101, MEKK2mut PB1 HTS 12, VIM-2 inhibitor -1, IMP-1 inhibitor -2 and MEKK2wt PB1 HTS 99.
`O=C(CN1CCCCC1)NN(Cc1ccccc1)c1ccccc1` gave MEKK3 PB1 HTS 101, MEKK2mut PB1 HTS -5, VIM-2 inhibitor 0, IMP-1 inhibitor 1 and MEKK2wt PB1 HTS 101.
Screening CC(=O)c1ccc(OCc2cc(C(=O)NCCn3nc(C)cc3C)no2)cc1 returned MEKK3 PB1 HTS 107, MEKK2mut PB1 HTS 7, VIM-2 inhibitor 0, IMP-1 inhibitor -4 and MEKK2wt PB1 HTS 108.
Screening COc1ccc(NC(=O)CC2C(=O)N(c3ccccc3)C(=O)N2CCc2cccs2)cc1 (configuration not stated) returned MEKK3 PB1 HTS 149*, MEKK2mut PB1 HTS 0, VIM-2 inhibitor -3, IMP-1 inhibitor -6, MEKK2wt PB1 HTS 102, MEKK2wt confirm 105, MEKK2mut-MEK5 5 and MEKK3 confirm 105.
CC(C)(C)NC(=O)COc1ccc(CNCc2cccs2)cc1 was read as MEKK3 PB1 HTS 2.0*[inhibitor], MEKK2mut PB1 HTS -27, VIM-2 inhibitor 2, IMP-1 inhibitor -2, MEKK2wt PB1 HTS -1.0*[inhibitor], MEKK2wt confirm 109, MEKK2mut-MEK5 9 and MEKK3 confirm 102.
`COc1ccccc1CNC(=O)CSc1ccc(C(=O)Nc2ccccc2OC)cc1[N+](=O)[O-]` gave MEKK3 PB1 HTS 123, MEKK2mut PB1 HTS 0, VIM-2 inhibitor -3, IMP-1 inhibitor -2 and MEKK2wt PB1 HTS 106.
Screening c1ccc(-c2cc(NCCN3CCCCC3)c3ccccc3n2)cc1 returned MEKK3 PB1 HTS 111, MEKK2mut PB1 HTS 23, VIM-2 inhibitor 0, IMP-1 inhibitor -4, MEKK2wt PB1 HTS 139*, MEKK2wt confirm 119, MEKK2mut-MEK5 10 and MEKK3 confirm 105.
`COc1cc(CNC2CCCCCCC2)cc(Cl)c1OCC(N)=O` gave MEKK3 PB1 HTS 98, MEKK2mut PB1 HTS 0, VIM-2 inhibitor 0, IMP-1 inhibitor 0 and MEKK2wt PB1 HTS 105.
COc1cccc(S(=O)(=O)NCc2ccc(C(=O)Nc3cccc(Cl)c3)cc2)c1 was read as MEKK3 PB1 HTS 106, MEKK2mut PB1 HTS 5, VIM-2 inhibitor 1, IMP-1 inhibitor -2 and MEKK2wt PB1 HTS 118.
Screening Cc1ccc2nc(Cl)c3cc(C(=O)N(CCN(C)C)Cc4ccco4)sc3c2c1 returned MEKK3 PB1 HTS 96, MEKK2mut PB1 HTS 5, VIM-2 inhibitor 8.3*, IMP-1 inhibitor 2, MEKK2wt PB1 HTS 149*, MEKK2wt confirm 137, MEKK2mut-MEK5 21 and MEKK3 confirm 104.
For C=C(C)Cn1c(CCn2c3ccccc3c3ccccc32)n[nH]c1=S the results were MEKK3 PB1 HTS 134*, MEKK2mut PB1 HTS 4, VIM-2 inhibitor -3, IMP-1 inhibitor -4, MEKK2wt PB1 HTS 102, MEKK2wt confirm 91, MEKK2mut-MEK5 1 and MEKK3 confirm 101.
For COc1cc(/C=N/NC(=O)c2ccc(O)cc2)ccc1OCC(=O)N1CC(C)OC(C)C1 (configuration not stated) the results were MEKK3 PB1 HTS 91, MEKK2mut PB1 HTS -11, VIM-2 inhibitor -4, IMP-1 inhibitor -3 and MEKK2wt PB1 HTS 91.
Screening COc1cnc(-c2ccccn2)nc1Sc1ccccc1 returned MEKK3 PB1 HTS 94, MEKK2mut PB1 HTS -17, VIM-2 inhibitor 4, IMP-1 inhibitor -4 and MEKK2wt PB1 HTS 87.
CCOC(=O)c1c(NC(=O)CSc2nc3c(c(=O)n(C)c(=O)n3C)n2C(C)C)sc(C)c1C was read as MEKK3 PB1 HTS 104, MEKK2mut PB1 HTS -2, VIM-2 inhibitor -2, IMP-1 inhibitor 1 and MEKK2wt PB1 HTS 103.
CC(C)CCNCC(O)CON=C1c2ccccc2-c2ccccc21 (configuration not stated) was read as MEKK3 PB1 HTS 98, MEKK2mut PB1 HTS 2, VIM-2 inhibitor 4, IMP-1 inhibitor -2, MEKK2wt PB1 HTS 161*, MEKK2wt confirm 144, MEKK2mut-MEK5 21 and MEKK3 confirm 104.
